Source: PubChem
In the library only some 1.9% were active in any assay of this set; here they are far more common.
NR2E3 ag-1: agonists of human nuclear receptor NR2E3; Q9Y5X4; GST-NR2E3/biotin-RetCOR TR-FRET, 1536-well; inhibition of corepressor binding, % at 4.78 µM; actives 0.12% (n = 320,000); AID 2300;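 active = percent inhibition above the cutoff of mean plus 3 SD of all tested compounds, set per screening campaign, cut at about 20% in these data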;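 also: 0% = DMSO wells and 100% = biotin wells as full block of FRET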
Target sequence (Q9Y5X4 whole entry, looked up): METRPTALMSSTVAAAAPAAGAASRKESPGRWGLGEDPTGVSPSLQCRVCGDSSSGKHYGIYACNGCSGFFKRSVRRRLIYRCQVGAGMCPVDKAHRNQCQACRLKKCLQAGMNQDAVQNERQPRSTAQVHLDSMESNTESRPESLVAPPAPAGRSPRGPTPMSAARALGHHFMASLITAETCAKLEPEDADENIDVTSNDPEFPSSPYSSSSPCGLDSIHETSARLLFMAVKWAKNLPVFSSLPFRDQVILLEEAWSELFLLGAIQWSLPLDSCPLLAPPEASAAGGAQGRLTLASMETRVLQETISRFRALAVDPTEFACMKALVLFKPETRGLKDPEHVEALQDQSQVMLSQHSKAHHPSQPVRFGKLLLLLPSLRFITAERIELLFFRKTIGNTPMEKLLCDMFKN
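Format: 1536-well format; test system: GST-NR2E3 and biotin-RetCOR proteins; read-out basis: percent inhibition of TR-FRET ratio; timing: 5 h incubation at 4 °C; detection: time-resolved FRET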
MT1-MMP act inh: blocks activation of human MT1-MMP. P50281. HT1080 RFP-PRO-GFP cells, GFP/RFP ratio fluorescence, overnight; percent of plate control window, DMSO zero. GFP/RFP ratio change, % at 20 µM. actives 0.061% (n = 360,000). AID 651647;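 active = GFP/RFP ratio change of at least 30% with cell ATP level not reduced by more than half and red fluorescence within 50% of control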
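Material – HT1080 RFP-PRO-GFP cells · Control set – DMSO wells and RFP-L50D-GFP cells · Incubation – overnight cell settling, then overnight compound exposure, 37 °C, 5% CO2 · Compound dosing – single-point 20 µM compound, 1% DMSO · Read-out – GFP/RFP fluorescence ratio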
PG9 binder: PG9 antibody binding by small molecule; TR-FRET gp120-PG9 antibody binding; inhibition, % at 6.7 µM; actives 0.43% (n = 360,000); AID 624416; in the data active = inhibition above about 8.5%
NR1D1 modulator: modulators of human Rev-erb alpha DNA binding; P20393; Rev-erbα–FITC-DNA binding, fluorescence polarization, 90 min; activity, % at 10 µM; actives 0.79% (n = 370,000); AID 1259318;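 active = activity above about 14%, limit read from the data; passing the limit was not always enough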;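 also: 0% = DMSO wells with 35 nM protein and 100% = DMSO wells with 750 nM protein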
NR2E3 ag-2: human photoreceptor-specific nuclear receptor agonism. Q9Y5X4. inhibition of corepressor binding, % at 3.98 µM. actives 0.35% (n = 360,000). CHO-S Gal4-NCOR/VP16-NR2E3 two-hybrid, luciferase. AID 602229;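 active = inhibition above the mean of all tested compounds plus 3 SD, cut at about 70% in these data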;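 also: 0% = DMSO with NR2E3 transfected cells and 100% = cells lacking NR2E3 construct; higher means lower luciferase signal from less NR2E3 corepressor binding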
SKN-1 inh: C. elegans SKN-1 inhibition; C. elegans VP596 Pgst-4::GFP/RFP ratio, acrylamide-induced, 24 h; inhibition, % at 21.8 µM; actives 0.49% (n = 360,000); AID 624304;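 active = interference check ratio from 0.5 to 1.5 plus GFP to RFP signal ratio inhibition reaching or exceeding a fixed threshold, cut at about 30% in these data, passing the limit was not always enough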
NR2E3 ag conf: confirmation of human NR2E3 agonists; inhibition, % at 3.98 µM; CHO-S mammalian two-hybrid NR2E3-NCOR, luciferase luminescence; shares compounds with NR2E3 ag-2; actives 51% (n = 2,300);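 active = average inhibition above a cutoff equal to the mean inhibition of all tested compounds plus one SD, cut at about 70% in these data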;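 also: 0% = DMSO in NR2E3 cells and 100% = DMSO in cells lacking NR2E3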
GAL4-VP16 luc: reduces GAL4-VP16 reporter signal in NR2E3 counterscreen; actives 29% (n = 2,300); CHO-S GAL4-VP16 luciferase reporter, luminescence; shares compounds with NR2E3 ag-2; inhibition, % at 3.98 µM; AID 624379;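 active = mean inhibition above a cutoff equal to the average over all tested compounds plus one standard deviation, cut at about 70% in these data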;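 also: luciferase from a UAS reporter driven by GAL4-VP16 transactivation; 0% = DMSO with VP16-transfected cells and 100% = DMSO with cells lacking VP16; higher means less reporter light so more repression of VP16 activity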
An asterisk follows results filed as active; . = no result shown.

SMILES | NR2E3 ag-1 | MT1-MMP act inh | PG9 binder | NR1D1 modulator | NR2E3 ag-2 | SKN-1 inh | NR2E3 ag conf | GAL4-VP16 luc
CCC1CCCCN1C(=O)n1ncc(C(O)(c2ccccc2)c2ccccc2)n1 (stereo not given) | . | . | . | -7 | . | . | . | .
Cc1ccc(S(=O)(=O)N2[C@@H](c3ccc(C(C)(C)C)cc3)C(C(=O)O)=CC[C@H]2c2cccs2)cc1 | . | -2 | 0 | 0 | 51 | -5 | -4 | -5
O=S(=O)(Nc1cccc(-c2cn3cccnc3n2)c1)c1ccc(-c2ccccc2)cc1 | 4 | 4 | 2 | -2 | 58 | -13 | 56 | 60
Cc1ccc(C(=O)NNC(=S)NC(=O)c2ccc(Cl)cc2Cl)cc1 | 2 | 7 | 3 | -1 | 54 | -1 | 48 | 29
OC(c1ccc(Cl)c(F)c1)c1ncc(-c2ccc(Cl)cc2)[nH]1 (stereo not given) | . | 4 | 0 | -4 | 68 | 10 | 86* | 66
O=C(C1CCN(S(=O)(=O)c2ccc(Cl)cc2)CC1)N1CCCCCCC1 | 0 | 2 | 0 | 0 | 4 | -11 | . | .
Cc1cccc(NC(=O)CSc2nc3ccccc3c(=O)n2C)c1C | . | 1 | 2 | 4 | 81* | 16 | 91* | 80*
Cc1ccc(S(=O)(=O)N2CCN(c3ncnc4scc(-c5ccccc5)c34)CC2)cc1 | . | -6 | -1 | -4 | -32 | 0 | . | .
CCCCCn1cc(CCC(=O)Nc2ccc(Oc3cccnc3)cc2)c2ccccc21 | . | . | 2 | 4 | . | . | . | .
COc1cccc(C(=O)N(CCN2CCOCC2)Cc2ccc(OC)c(OC)c2)c1 | . | . | . | -2 | . | . | . | .
Cc1cc(Br)c2nc(-c3ccc(Cl)cc3)c(Cc3cccc(Cl)c3)n2c1 | . | . | 7 | 3 | . | . | . | .
CC1c2cc3c(cc2CCN1C(=O)c1ccc(C(F)(F)F)cc1)OCCCO3 (stereo not given) | -2 | 5 | 0 | 6 | 59 | 6 | 21 | 39
CC(C)(C)c1ccc(C(=O)O/N=C(\N)c2ccccc2)cc1 | 2 | 0 | -1 | 1 | 81* | 14 | 78* | 74*
Cc1cc(Nc2cccc(F)c2)nc(NCc2ccccc2)n1 | -1 | -6 | 1 | 7 | 83* | 7 | 92* | 67
O=S(=O)(NCc1ccncc1)c1ccc(Br)s1 | 1 | -1 | -2 | 0 | 103* | -6 | 92* | 78*
O=c1c2ccccc2c(-c2ccc(O)cc2)nn1-c1cccc(C(F)(F)F)c1 | 0 | -7 | 0 | 3 | 8 | 5 | . | .
COc1cccc2sc3ccc(C#CC4(O)CCCCC4)cc3c(=O)c12 | -1 | 2 | 1 | 0 | -60 | 25 | . | .
N#Cc1c(Cl)nsc1NC(=O)c1ccccc1 | 4 | -26 | 1 | -5 | 85* | 33 | 99* | 88*
FC(F)(F)c1cccc(NC(=S)Nc2ccc(Cl)c(Cl)c2)c1 | 2 | 1 | -3 | 0 | -3 | 14 | . | .
COc1cc(NCCCC(C)N)c2ncccc2c1 (stereo not given) | . | 3 | -3 | -1 | -16 | 61 | . | .
CC(=O)N1CCc2cc(S(=O)(=O)Nc3cccc(C(F)(F)F)c3)ccc21 | -1 | 7 | -2 | 0 | 65 | 31 | 63 | 38
CCN1/C(=C\c2ccc3cc(C)ccc3[n+]2CC)Sc2cc(C)c(C)cc21 | . | -17 | -3 | 8 | 85* | 65 | 98* | 87*
Fc1ccc(C(CCCn2nnc(-c3cccnc3)n2)c2ccc(F)cc2)cc1 | 0 | 0 | 0 | -4 | 52 | 0 | 55 | 51
NC(=O)c1c(N)[nH]c(C(=O)c2ccccc2)c1-c1ccc2ccccc2c1 | . | . | -1 | 0 | . | . | . | .
CCN(C1CCCCC1)S(=O)(=O)c1ccc(S(=O)(=O)NCc2ccncc2)cc1 | 1 | -4 | -3 | 6 | 91* | -1 | 88* | 74*
SMILES | NR2E3 ag-1 | MT1-MMP act inh | PG9 binder | NR1D1 modulator | NR2E3 ag-2 | SKN-1 inh | NR2E3 ag conf | GAL4-VP16 luc
CN(Cc1ccc(F)cc1)C(=O)c1cccc(S(=O)(=O)N2CCN(c3ccccc3)CC2)c1 | 1 | -4 | -2 | 2 | 31 | -1 | . | .
CCOC(=O)[C@]12CCCC=C1N(CCc1ccc(OC)c(OC)c1)C(=O)[C@H](CC(=O)N1CCCCC1)C2 | . | 7 | -1 | -5 | . | 10 | . | .
Cc1ccc(CNC(=O)c2cc3c(C)nc4ccccc4c3o2)cc1 | -1 | 6 | 0 | -5 | 86* | 11 | 93* | 78*
Cn1c(SCc2cccc([N+](=O)[O-])c2)nc2ccccc2c1=O | 2 | . | -4 | -2 | 49 | 3 | 83* | 65
O=C(Nc1ccccc1[N+](=O)[O-])NC1CCCCN(Cc2cccc(Cl)c2)C1=O (stereo not given) | . | . | . | 11 | . | . | . | .
COc1cc(OC)cc(-c2cc3nc(C)c(CCC(=O)O)c(C)n3n2)c1 | -3 | 3 | 1 | -1 | 51 | -9 | 57 | 63
O=C(OCC(=O)N1CCCC1=O)c1cc(Cl)ccc1O | -1 | 1 | -1 | -1 | -15 | 10 | . | .
CCCCN1CCS(=O)(=O)N(Cc2ccc(Cl)cc2)C(C(=O)OC)C1 (stereo not given) | . | . | . | -9 | . | . | . | .
CC(C)(C)c1ccc(C#C[C@@H]2C=C[C@H](O)[C@@H](COC(=O)Nc3ccccc3)O2)cc1 | . | . | 0 | 5 | . | . | . | .
O=C(O)CSc1nc2sc3c(c2c(=O)n1Cc1ccccc1)CCCCC3 | 2 | 6 | 0 | -6 | -45 | 1 | . | .
O=c1[nH]nc(CNc2ccc(C(F)(F)F)cc2)c2ccccc12 | 2 | 1 | 1 | 5 | -43 | -2 | . | .
CCOC(=O)N(C)[C@H]1C[C@H]2c3[nH]c4c(-c5ccccc5)cccc4c3CCN2C(=O)[C@H]1[C@H](C)O | . | . | 0 | 5 | . | . | . | .
COC(=O)N1C2CCCCC2=NN(c2ccccc2)N1C(=O)OC (stereo not given) | . | 2 | -1 | -4 | 71* | 12 | 6 | 18
Cc1cc(C(=O)CSc2nc3ccc(Cl)cc3[nH]2)c(C)n1CC1CCCO1 (stereo not given) | 0 | -7 | 0 | 1 | 57 | 11 | 80* | 64
CCOC(=O)c1c(C)[nH]c(C(=O)OCC(=O)Nc2sccc2C(N)=O)c1C | 6 | -8 | 0 | 12 | 54 | 7 | 44 | 35
CC(=O)N1CCN(S(=O)(=O)c2cccc(C(=O)OCc3ccc(C(C)(C)C)cc3)c2)CC1 | . | -2 | 0 | -1 | 73* | 1 | 78* | 76*
CN(CC(=O)Nc1cccc(F)c1)C(=O)c1cc(S(=O)(=O)N2CCN(c3ccccc3)CC2)ccc1Cl | 2 | 8 | -1 | 1 | 54 | -25 | 37 | 44
Cc1cc2c(nc1C)CCCN2S(=O)(=O)c1ccc(F)cc1 | . | . | 0 | 7 | . | . | . | .
COc1ccc(NC(=O)OC[C@@H]2CSCCS(=O)(=O)N2)cc1 | . | . | 1 | -1 | . | . | . | .
